Laboratory results from PMC3726261 (Cancer, 2012).

Legend:
[1] = Pharmacokinetics: plasma R-150033 by LC-MS/MS after oral efatutazone; format: in vivo, human
Procedure, shortened: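 Adults with advanced solid malignancies took oral doses twice daily in 21-day cycles, in cohorts of 3 to 6 at 0.10–1.15 mg. Plasma was sampled at baseline and 0.5, 1, 2, 3, 4, 6 and 8–10 h after the first dose on day 1 of cycles 1 and 2. Active metabolite R-150033 was measured by validated LC-MS/MS. AUC, Cmax and Tmax were derived; accumulation was AUC0-tau/AUC0–12, and steady state was judged from trough levels.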

[2] = tested on: human colorectal tumor xeno-grafts; details: human colorectal tumor xeno-grafts in nude rodents; cited from earlier work
[3] = tested on: cancer cell growth; details: inhibition of cancer cell growth; cited from earlier work
[4] = tested on: metastatic or advanced solid malignancy; experiment: Tumor response; format: in vivo, human
[5] = in vivo; cited from earlier work
[6] = tested on: adiponectin; experiment: Plasma adiponectin; format: in vivo, human
Procedure, shortened: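 Blood was drawn at baseline (before cycle 1) and every 3 weeks thereafter from patients with advanced solid malignancies given oral drug twice daily at 0.10–1.15 mg in 21-day cycles. Plasma adiponectin was quantified by solid-phase quantitative sandwich enzyme immunoassay. A population pharmacokinetic/adiponectin model using data from every patient defined the dose–response relation and predicted the increase relative to pretreatment.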

[7] = tested on: human pancreatic and anaplastic thyroid tumor-cell cultures; details: cited from earlier work
[8] = tested on: PPAR response element; details: cited from earlier work
[9] = Patient 0020, Myxoid liposarcoma, 0.75 mg
[10] = PPAR response element activation

SMILES: Cc1cc(Oc2ccc3nc(COc4ccc(CC5SC(=O)NC5=O)cc4)n(C)c3c2)cc(C)c1N (stereo not shown) [Efatutazone]
- Dose proportionality of exposure (AUC and Cmax) ([1]; 0.10 to 1.15 mg twice daily, single and multiple doses): approximately dose proportional
- Time to steady-state levels ([1]; based on trough plasma concentrations, twice daily): by week 1 of cycle 2
- Growth of tumor xenografts [2]: inhibits
- Potency relative to rosiglitazone [3]: at least 50 ×
- Potency relative to troglitazone [3]: ≥ 500 ×
- No. of patients with stable disease or partial response ([4]; 0.10 mg cohort (n = 6)): 3
- Treatment duration in patients with SD/PR, Maximum ([4]; 0.10 mg cohort (n = 6)): 294 days
- Treatment duration in patients with SD/PR, Median ([4]; 0.10 mg cohort (n = 6)): 67.0 days
- Treatment duration in patients with SD/PR, Minimum ([4]; 0.10 mg cohort (n = 6)): 66 days
- No. of patients with stable disease or partial response ([4]; 0.15 mg cohort (n = 3)): 2
- Treatment duration in patients with SD/PR, Maximum ([4]; 0.15 mg cohort (n = 3)): 178 days
- Treatment duration in patients with SD/PR, Median ([4]; 0.15 mg cohort (n = 3)): 176.0 days
- Treatment duration in patients with SD/PR, Minimum ([4]; 0.15 mg cohort (n = 3)): 173 days
- No. of patients with stable disease or partial response ([4]; 0.25 mg cohort (n = 4)): 0
- No. of patients with stable disease or partial response ([4]; 0.35 mg cohort (n = 3)): 1
- Treatment duration in patients with SD/PR, Maximum ([4]; 0.35 mg cohort (n = 3)): 84 days
- Treatment duration in patients with SD/PR, Median ([4]; 0.35 mg cohort (n = 3)): 84.0 days
- Treatment duration in patients with SD/PR, Minimum ([4]; 0.35 mg cohort (n = 3)): 84 days
- No. of patients with stable disease or partial response ([4]; 0.50 mg cohort (n = 6)): 3
- Treatment duration in patients with SD/PR, Maximum ([4]; 0.50 mg cohort (n = 6)): 336 days
- Treatment duration in patients with SD/PR, Median ([4]; 0.50 mg cohort (n = 6)): 126.0 days
- Treatment duration in patients with SD/PR, Minimum ([4]; 0.50 mg cohort (n = 6)): 74 days
- No. of patients with stable disease or partial response ([4]; 0.75 mg cohort (n = 3)): 1
- Treatment duration in patients with SD/PR, Maximum ([4]; 0.75 mg cohort (n = 3)): 690 days
- Treatment duration in patients with SD/PR, Median ([4]; 0.75 mg cohort (n = 3)): 690.0 days
- Treatment duration in patients with SD/PR, Minimum ([4]; 0.75 mg cohort (n = 3)): 690 days
- No. of patients with stable disease or partial response ([4]; 1.15 mg cohort (n = 3)): 1
- Treatment duration in patients with SD/PR, Maximum ([4]; 1.15 mg cohort (n = 3)): 84 days
- Treatment duration in patients with SD/PR, Median ([4]; 1.15 mg cohort (n = 3)): 84.0 days
- Treatment duration in patients with SD/PR, Minimum ([4]; 1.15 mg cohort (n = 3)): 84 days
- Patients with stable disease lasting ≥60 days ([4]; 10 of 27 evaluable patients): 37%
- Number of sustained partial responses ([4]; 27 evaluable patients): 1
- No. of patients with stable disease or partial response ([4]; Overall (N = 27)): 11
- Treatment duration in patients with SD/PR, Maximum ([4]; Overall (N = 27)): 690 days
- Treatment duration in patients with SD/PR, Median ([4]; Overall (N = 27)): 126.0 days
- Treatment duration in patients with SD/PR, Minimum ([4]; Overall (N = 27)): 66 days
- Treatment Duration ([4]; Patient 0001, Thymoma, 0.10 mg, stable disease): 67 days
- Treatment Duration ([4]; Patient 0002, Carcinoma of unknown origin, 0.10 mg, stable disease): 66 days
- Treatment Duration ([4]; Patient 0005, Cancer of the peritoneum, 0.10 mg, stable disease): 294 days
- Treatment Duration ([4]; Patient 0007, Colorectal carcinoma, 0.15 mg, stable disease): 173 days
- Treatment Duration ([4]; Patient 0015, Carcinoma of unknown origin, 0.35 mg, stable disease): 84 days
- Treatment Duration ([4]; Patient 0017, Colorectal carcinoma, 0.50 mg, stable disease): 126 days
- Treatment Duration ([4]; Patient 0018, Colorectal carcinoma, 0.50 mg, stable disease): 74 days
- Time on therapy of patient with sustained partial response ([4]; Patient 20, metastatic myxoid liposarcoma): 690 days
- Nadir reduction in tumor size ([4]; Patient 20, metastatic myxoid liposarcoma, June 2009): approximately 49%
- Best response (RECIST) [4, 9]: partial response
- Treatment Duration [4, 9]: 690 days
- Fluorodeoxyglucose uptake (PET/CT) ([4]; Patient 20, November 2008): no fluorodeoxyglucose uptake in the remaining tumors
- Treatment Duration ([4]; Patient 0022, Cancer of the appendix, 1.15 mg, stable disease): 84 days
- Treatment Duration ([4]; Patient 0024, Carcinoma of unknown origin, 0.50 mg, stable disease): 336 days
- Treatment Duration ([4]; Patient 2001, Leiomyosarcoma, 0.15 mg, stable disease): 178 days
- Median overall survival ([4]; in vivo): 283 days
- Median time to disease progression ([4]; in vivo): 51 days
- Median treatment duration for patients with SD or PR ([4]; in vivo): 126 days
- Tolerability of single dose [5]: well tolerated
- Change in adiponectin levels ([6]; after 4 weeks of treatment at all dose levels): increased
- Predicted increase in adiponectin expression levels relative to pretreatment ([6]; at optimal dose, population-based pharmacokinetic/adiponectin modeling): > 90%
- Proliferation of tumor-cell cultures [7]: inhibits proliferation
- Potency relative to rosiglitazone [8, 10]: at least 50 ×
- Potency relative to troglitazone [8, 10]: ≥ 500 ×
- PPAR subtype selectivity of transcription activation ([8]; background statement, no reference given): selectively activates PPARγ-mediated transcription with little effect on other PPAR subtypes
